In ChEMBL document CHEMBL1151206, “Glycosidase-inhibiting pyrrolidines and pyrrolizidines with a long side chain in Scilla peruviana” (J Nat Prod, 2004):

Tests used:
[1] = target: T1, Lysosomal acid glucosylceramidase (Homo sapiens) (UniProt P04062); test: Inhibition of human placental beta-glucocerebrosidase at 1000 uM by spectrophotometry
T1 sequence (whole entry): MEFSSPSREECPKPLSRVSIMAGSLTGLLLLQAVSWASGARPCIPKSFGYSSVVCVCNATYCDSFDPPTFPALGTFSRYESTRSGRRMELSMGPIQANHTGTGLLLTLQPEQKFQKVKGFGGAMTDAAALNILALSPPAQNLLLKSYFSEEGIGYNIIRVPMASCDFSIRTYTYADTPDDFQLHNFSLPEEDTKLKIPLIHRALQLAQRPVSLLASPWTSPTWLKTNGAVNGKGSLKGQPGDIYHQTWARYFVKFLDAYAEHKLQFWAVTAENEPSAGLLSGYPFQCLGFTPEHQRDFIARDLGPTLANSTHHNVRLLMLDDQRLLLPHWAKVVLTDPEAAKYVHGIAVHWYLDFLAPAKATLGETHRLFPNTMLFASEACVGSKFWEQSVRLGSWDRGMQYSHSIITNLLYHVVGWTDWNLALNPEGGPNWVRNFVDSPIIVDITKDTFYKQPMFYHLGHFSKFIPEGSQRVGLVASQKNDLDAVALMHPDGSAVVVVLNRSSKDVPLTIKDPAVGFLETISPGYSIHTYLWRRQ

[2] = Inhibition of rice alpha-glucosidase by spectrophotometry; design: species or system Oryza sativa
[3] = species on record: Rattus norvegicus; test: Inhibition of rat epididymis beta-galactosidase at 1000 uM by spectrophotometry
Procedure, shortened: (§1)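 Enzyme source was rat epididymal fluid purified from epididymis, assayed at pH 5.2 with 2 mM of the relevant p-nitrophenyl glycoside in a 1 mL reaction. The reaction was stopped with 2 mL of 400 mM Na2CO3 and p-nitrophenol was measured at 400 nm.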

[4] = Inhibition of Caldocellum saccharolyticum beta-glucosidase by spectrophotometry; design: species or system Caldicellulosiruptor saccharolyticus
Procedure, shortened: (§2)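 Commercial enzyme assayed with the matching p-nitrophenyl glycoside (2 mM) in a 1 mL reaction, at pH 5.0 for the C. saccharolyticum and almond beta-glucosidases, pH 6.8 for bovine liver beta-galactosidase and pH 6.8 for yeast alpha-glucosidase. The reaction was stopped with 2 mL of 400 mM Na2CO3 and released p-nitrophenol was read at 400 nm. IC50 was determined.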

[5] = Inhibition of yeast alpha-glucosidase by spectrophotometry; design: species or system Saccharomyces cerevisiae; procedure, shortened: as §2
[6] = test system: Prunus dulcis; test: Inhibition of almond beta-glucosidase at 1000 uM by spectrophotometry
[7] = target: Alpha-galactosidase (Coffea arabica) (UniProt Q42656); test: Inhibition of coffee bean alpha-galactosidase at 1000 uM by spectrophotometry
Procedure, shortened: (§3)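 Commercial enzymes (P. decumbens alpha-L-rhamnosidase at pH 4.5, bovine epididymis alpha-L-fucosidase at pH 5.5, coffee bean alpha-galactosidase at pH 6.5) were incubated with 2 mM p-nitrophenyl glycoside in a 1 mL reaction. The reaction was stopped with 2 mL of 400 mM Na2CO3 and p-nitrophenol was read at 400 nm.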

[8] = target: T2, Beta-mannosidase (Rattus norvegicus, UniProt Q4FZV0); test: Inhibition of rat epididymis beta-mannosidase by spectrophotometry; procedure, shortened: as §1
T2 sequence (Q4FZV0 whole entry): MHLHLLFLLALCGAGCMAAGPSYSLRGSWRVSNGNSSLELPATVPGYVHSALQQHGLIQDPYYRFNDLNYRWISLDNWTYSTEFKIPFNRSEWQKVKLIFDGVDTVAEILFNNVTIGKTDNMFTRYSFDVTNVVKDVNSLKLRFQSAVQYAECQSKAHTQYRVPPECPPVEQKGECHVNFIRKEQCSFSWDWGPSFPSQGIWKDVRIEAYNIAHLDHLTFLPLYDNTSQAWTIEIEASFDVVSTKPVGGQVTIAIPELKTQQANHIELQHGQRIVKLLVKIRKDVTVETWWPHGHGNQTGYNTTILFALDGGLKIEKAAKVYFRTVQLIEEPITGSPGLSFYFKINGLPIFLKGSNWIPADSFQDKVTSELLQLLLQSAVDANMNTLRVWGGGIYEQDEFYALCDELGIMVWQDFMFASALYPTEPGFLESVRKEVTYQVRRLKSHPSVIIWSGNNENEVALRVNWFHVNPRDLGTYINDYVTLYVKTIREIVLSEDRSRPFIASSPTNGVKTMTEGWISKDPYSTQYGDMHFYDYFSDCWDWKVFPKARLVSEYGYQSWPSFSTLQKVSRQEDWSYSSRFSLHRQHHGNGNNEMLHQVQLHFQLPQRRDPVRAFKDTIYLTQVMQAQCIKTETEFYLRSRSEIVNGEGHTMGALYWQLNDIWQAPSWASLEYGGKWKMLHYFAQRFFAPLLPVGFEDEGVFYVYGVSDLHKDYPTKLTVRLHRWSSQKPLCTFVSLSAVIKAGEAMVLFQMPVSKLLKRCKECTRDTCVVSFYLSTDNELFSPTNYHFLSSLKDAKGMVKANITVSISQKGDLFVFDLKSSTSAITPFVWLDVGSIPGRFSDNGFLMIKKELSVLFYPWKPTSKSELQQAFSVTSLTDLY

[9] = test system: Penicillium decumbens; test: Inhibition of Penicillium decumbens alpha-L-rhamnosidase at 1000 uM by spectrophotometry; procedure, shortened: as §3
[10] = species on record: Rattus norvegicus; test: Inhibition of rat epididymis alpha-mannosidase at 1000 uM by spectrophotometry; procedure, shortened: as §1
[11] = target: T3, Beta-galactosidase (Bos taurus, UniProt Q58D55); test: Inhibition of bovine liver beta-galactosidase by spectrophotometry; procedure, shortened: as §2
T3 sequence (Q58D55 whole entry): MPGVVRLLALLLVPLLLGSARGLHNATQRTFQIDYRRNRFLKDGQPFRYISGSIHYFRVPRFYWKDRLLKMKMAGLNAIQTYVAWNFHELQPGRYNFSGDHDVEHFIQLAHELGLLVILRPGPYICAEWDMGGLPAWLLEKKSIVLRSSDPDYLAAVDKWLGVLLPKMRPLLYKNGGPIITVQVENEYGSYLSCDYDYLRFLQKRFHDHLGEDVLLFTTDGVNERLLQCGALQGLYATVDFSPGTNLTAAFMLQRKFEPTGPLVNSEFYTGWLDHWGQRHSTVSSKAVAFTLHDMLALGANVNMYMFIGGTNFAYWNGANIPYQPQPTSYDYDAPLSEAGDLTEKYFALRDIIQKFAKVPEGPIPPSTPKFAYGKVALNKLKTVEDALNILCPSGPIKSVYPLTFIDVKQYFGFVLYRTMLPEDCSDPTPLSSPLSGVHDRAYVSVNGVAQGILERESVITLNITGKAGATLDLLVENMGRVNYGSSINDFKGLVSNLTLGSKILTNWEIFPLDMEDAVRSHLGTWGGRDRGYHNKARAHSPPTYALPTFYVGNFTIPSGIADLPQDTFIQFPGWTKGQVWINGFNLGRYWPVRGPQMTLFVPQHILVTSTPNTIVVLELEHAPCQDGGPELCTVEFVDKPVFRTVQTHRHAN

[12] = target: T4, Tissue alpha-L-fucosidase (Bos taurus) (UniProt Q2KIM0); test: Inhibition of bovine epididymis alpha-L-fucosidase at 1000 uM by spectrophotometry; procedure, shortened: as §3
T4 sequence (whole entry): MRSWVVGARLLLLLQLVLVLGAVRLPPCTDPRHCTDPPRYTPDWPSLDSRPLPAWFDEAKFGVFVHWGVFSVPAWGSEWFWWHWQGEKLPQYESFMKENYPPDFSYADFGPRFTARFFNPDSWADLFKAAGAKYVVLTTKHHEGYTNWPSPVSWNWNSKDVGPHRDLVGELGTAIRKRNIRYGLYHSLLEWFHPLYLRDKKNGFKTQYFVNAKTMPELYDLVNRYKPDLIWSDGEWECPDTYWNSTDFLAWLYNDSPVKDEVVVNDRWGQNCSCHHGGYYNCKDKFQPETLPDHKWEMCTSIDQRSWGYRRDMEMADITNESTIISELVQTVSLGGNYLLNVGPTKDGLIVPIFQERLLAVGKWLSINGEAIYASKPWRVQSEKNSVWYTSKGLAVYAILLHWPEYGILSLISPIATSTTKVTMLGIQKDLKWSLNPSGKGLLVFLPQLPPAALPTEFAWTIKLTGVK

[13] = Inhibition of almond beta-glucosidase by spectrophotometry; design: species or system Prunus dulcis; procedure, shortened: as §2
[14] = target: T5, Lysosomal acid glucosylceramidase (Homo sapiens, UniProt P04062); test: Inhibition of human placental beta-glucocerebrosidase by spectrophotometry
T5 sequence (P04062 whole entry): T1 sequence (whole entry)
Procedure, shortened: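 Human placental beta-glucocerebrosidase (Ceredase) was assayed at pH 5.5 with 2 mM p-nitrophenyl glycoside substrate in a 1 mL reaction. The reaction was stopped with 2 mL of 400 mM Na2CO3 and released p-nitrophenol was read at 400 nm.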

[15] = target: T6, Beta-mannosidase (Rattus norvegicus) (UniProt Q4FZV0); test: Inhibition of rat epididymis beta-mannosidase at 1000 uM by spectrophotometry
T6 sequence (whole entry): T2 sequence (Q4FZV0 whole entry)

[16] = test system: maltase-glucoamylase (Rattus norvegicus); test: Inhibition of rat intestinal maltase at 1000 uM by spectrophotometry
[17] = Inhibition of Penicillium decumbens alpha-L-rhamnosidase by spectrophotometry
Procedure, shortened: (§4)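 Substrate was the matching p-nitrophenyl glycoside at 2 mM. Penicillium decumbens α-L-rhamnosidase was run at pH 4.5. α-Mannosidase came from purified rat epididymal fluid and was run at pH 5.2. Reactions were stopped with 400 mM Na2CO3, and released p-nitrophenol was read at 400 nm.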

[18] = Inhibition of rat epididymis alpha-mannosidase by spectrophotometry; procedure, shortened: as §4

Alpha-galactosidase (Coffea arabica), sequence (Q42656 16-378 limits assumed): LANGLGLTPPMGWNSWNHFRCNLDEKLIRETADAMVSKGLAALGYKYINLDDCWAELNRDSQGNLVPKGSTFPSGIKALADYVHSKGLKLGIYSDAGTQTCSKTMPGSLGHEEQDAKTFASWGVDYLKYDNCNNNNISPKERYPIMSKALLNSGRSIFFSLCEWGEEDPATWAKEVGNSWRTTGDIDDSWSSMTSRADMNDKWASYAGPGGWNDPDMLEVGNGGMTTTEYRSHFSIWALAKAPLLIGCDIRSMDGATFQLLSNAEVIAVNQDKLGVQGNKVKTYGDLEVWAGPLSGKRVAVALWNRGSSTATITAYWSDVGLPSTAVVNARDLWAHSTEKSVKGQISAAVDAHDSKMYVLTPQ

Row | inhibition [1] [%] | IC50 [2] [µM] | inhibition [3] [%] | IC50 [4] [µM] | IC50 [5] [µM] | inhibition [6] [%] | inhibition [7] [%] | IC50 [8] [µM] | inhibition [9] [%] | inhibition [10] [%] | IC50 [11] [µM] | inhibition [12] [%] | IC50 [13] [µM] | IC50 [14] [µM] | inhibition [16] [%] | Structure (SMILES) | inhibition [15] [%] | IC50 [17] [µM] | IC50 [18] [µM]
1 | < 50 | 210 | < 50 | 700 | 100 | < 50 | < 50 | 610 | < 50 | < 50 | 260 | < 50 |  |  |  | CC(O)C[C@H]1N[C@H](CO)[C@@H](O)[C@@H]1O (some centres undefined) |  |  | 
2 |  |  |  |  |  |  |  |  |  |  |  |  | 0.01 |  |  | O=C(CCCCO)CCCCCCC[C@@H](O)[C@H]1N[C@H](CO)[C@@H](O)[C@@H]1O |  |  | 
3 |  |  |  | 3.2 |  |  |  |  |  |  | 4.4 |  |  |  |  | OC[C@@H](O)[C@H]1N[C@H](CO)[C@@H](O)[C@@H]1O |  |  | 
4 |  | 265 | < 50 | 0.08 | 220 |  | < 50 | 9.3 | < 50 | < 50 | 0.09 | < 50 | 6.6 | 970 |  | OCC(O)CCCCC(O)CC(O)CCC[C@@H](O)[C@H]1N[C@H](CO)[C@@H](O)[C@@H]1O (some centres undefined) |  |  | 
5 |  |  |  |  |  |  |  |  |  |  |  |  | 0.01 |  |  | OC[C@H]1N[C@H]([C@H](O)CCCC[C@@H]2CCC[C@]3(CCCO3)O2)[C@@H](O)[C@@H]1O |  |  | 
6 | < 50 | 390 | < 50 | 11.4 | 650 |  | < 50 |  | < 50 | < 50 | 920 | < 50 | 25.4 |  | < 50 | OCC(O)CC(O)[C@@H]1CC[C@@H]2[C@H](O)[C@H](O)[C@@H](CO)N21 (some centres undefined) | < 50 |  | 
7 |  |  |  |  |  |  |  |  |  |  |  |  | 0.01 |  |  | O=C(CCCCCCC[C@@H](O)[C@H]1N[C@H](CO)[C@@H](O)[C@@H]1O)CCCCO[C@@H]1O[C@H](CO)[C@@H](O)[C@H](O)[C@H]1O |  |  | 

Row | Structure (SMILES) | inhibition [1] [%] | IC50 [2] [µM] | inhibition [3] [%] | IC50 [4] [µM] | IC50 [5] [µM] | inhibition [6] [%] | inhibition [7] [%] | IC50 [8] [µM] | inhibition [9] [%] | inhibition [10] [%] | IC50 [11] [µM] | inhibition [12] [%] | IC50 [13] [µM] | IC50 [14] [µM] | inhibition [16] [%] | inhibition [15] [%] | IC50 [17] [µM] | IC50 [18] [µM]
8 | CC(O)CC(O)[C@@H]1CC[C@@H]2[C@H](O)[C@H](O)[C@@H](CO)N21 (some centres undefined) | < 50 | 300 | < 50 | 5.1 | 3.6 |  | < 50 |  |  |  | 830 | < 50 | 9.5 |  |  | < 50 | 180 | 680
